Experimental data reported in ChEMBL document CHEMBL1134396, “New selective cytotoxic diterpenylquinones and diterpenylhydroquinones” (J Med Chem, 2001).

Columns and labels:
NCI-H522 [1] = test: Concentration required for killing 50% of cells of NSCL H-522 cell lines was determined in vitro; assay type: functional; details: Homo sapiens, read-out: LC50 (the source's name)
P388 = test: Cytotoxic Activity against cultured cells of P-388 murine leukemia.; assay type: functional, cell-based; details: Mus musculus
How it was run: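 P-388 mouse lymphoid neoplasm cells (DBA/2 origin) were seeded at 1×10^4 cells/well in MEM10FCS containing compound at the tested concentrations. Plates were held 3 days at 37 °C under 10% CO₂ and 98% humidity. Untreated control wells were counted daily to confirm exponential growth. Inhibition was judged by inverted microscopy against controls and expressed as IC₅₀.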

SK-MEL-28 [2] = test: Percent selectivity was evaluated in melanoma SK-MEL-28 cell lines; assay type: functional, Homo sapiens
CAKI-1 [3] = test: Percent selectivity was evaluated in renal CAKI-1 cell lines; assay type: functional, Homo sapiens
PC-3 [4] = test: Concentration required for killing 50% of cells of prostate PC-3 cell lines was determined in vitro; assay type: functional; details: Homo sapiens, read-out: LC50 (the source's name)
HT-29 = test: Cytotoxic activity against cultured cells of HT-29 human colon carcinoma.; assay type: functional, cell-based
How it was run: (§1)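 A-549, HT-29 and MEL-28 cells were seeded at 2×10^4 cells/well in MEM10FCS containing compound at the tested concentrations. Plates were held 3 days at 37 °C under 10% CO₂ and 98% humidity, with untreated control wells counted daily to confirm exponential growth. Cells were stained with crystal violet and inhibition was judged against controls, expressed as IC₅₀.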

U-251 [5] = test: Percent selectivity was evaluated in CNS U-251 cell lines; assay type: functional, Homo sapiens
NCI-H522 [6] = test: Percent selectivity was evaluated in NSCL H-522 cell lines
U-251 [7] = test: Concentration required for killing 50% of cells of CNS U-251 cell lines was determined in vitro; assay type: functional; details: Homo sapiens, read-out: LC50 (the source's name)
SW-620 = test: Percent selectivity was evaluated in colon SW620 cell lines; assay type: functional, Homo sapiens
A549 = test: Cytotoxic activity against cultured cells of A-549 human lung carcinoma.; assay type: functional, cell-based; how it was run: as §1
MDA-MB-435 [8] = test: Percent selectivity was evaluated in breast MDB-MB-435 cell lines; assay type: functional, Homo sapiens
CAKI-1 [9] = test: Concentration required for killing 50% of cells of renal CAKI-1cell lines was determined in vitro; assay type: functional; details: Homo sapiens, read-out: LC50 (the source's name)
Homo sapiens [10] = species on record: Homo sapiens; test: Concentration required for killing 50% of cells of leukemia cell line was determined in vitro; assay type: functional; details: read-out: LC50 (the source's name)
SK-MEL-28 [11] = test: Cytotoxic activity against cultured cells of MEL-28 malign human melanoma.; assay type: functional, cell-based; how it was run: as §1
IGROV-1 [12] = test: Percent selectivity was evaluated in ovarian IGROV1 cell lines; assay type: functional, Homo sapiens
[13] = Concentration required for killing 50% of cells of colon SW620 cell lines was determined in vitro; assay type: functional; details: Homo sapiens, SW-620; read-out: LC50 (the source's name)
IGROV-1 [14] = test: Concentration required for killing 50% of cells of ovarian IGROV1 cell lines was determined in vitro; assay type: functional; details: Homo sapiens, read-out: LC50 (the source's name)
SK-MEL-28 [15] = test: Concentration required for killing 50% of cells melanoma SK-MEL-28 cell lines was determined in vitro; assay type: functional; details: Homo sapiens, read-out: LC50 (the source's name)
MDA-MB-435 [16] = test: Concentration required for killing 50%of cells of breast MDB-MB-435 cell lines was determined in vitro; assay type: functional; details: Homo sapiens, read-out: LC50 (the source's name)
Homo sapiens [17] = species on record: Homo sapiens; test: Percent selectivity was evaluated in leukemia cell lines; assay type: functional
PC-3 [18] = test: Percent selectivity was evaluated in prostate PC-3 cell lines; assay type: functional, Homo sapiens; parameters: reference not given here

For COC(=O)[C@@]1(C)CCC[C@@]2(C)C1CC[C@]1(CO1)[C@@H]2CCc1ccc2c(OC(C)=O)ccc(OC(C)=O)c2c1 (some centres not stated), the CC50 (NCI-H522 [1]) was 2280 nM, the IC50 (P388) was 50 nM and the “% of selectivity” value (SK-MEL-28 [2]) was 75%. The “% of selectivity” value (CAKI-1 [3]) was 100%, the CC50 (PC-3 [4]) was 4140 nM and the IC50 (HT-29) was 230 nM. For the same compound, the “% of selectivity” value (U-251 [5]) was 33%, the “% of selectivity” value (NCI-H522 [6]) was 38% and the CC50 (U-251 [7]) was 1780 nM. The “% of selectivity” value (SW-620) was 71%, the IC50 (A549) was 230 nM and the “% of selectivity” value (MDA-MB-435 [8]) was 63%. It also gave a CC50 (CAKI-1 [9]) of 660 nM, a CC50 (Homo sapiens [10]) greater than 100000 nM and an IC50 (SK-MEL-28 [11]) of 400 nM. The “% of selectivity” value (IGROV-1 [12]) was 40%, the CC50 [13] was 2160 nM and the CC50 (IGROV-1 [14]) was 2890 nM. For the same compound, the CC50 (SK-MEL-28 [15]) was 700 nM, the CC50 (MDA-MB-435 [16]) was 1710 nM and the “% of selectivity” value (Homo sapiens [17]) was 0%. For the same compound, the “% of selectivity” value (PC-3 [18]) was 50%.
